# PHOSPHO1 block: blocks human PHOSPHO1 phosphatase activity; inhibition, % at 13.3 µM; recombinant PHOSPHO1, absorbance phosphatase assay; hit rate 1.1% among 290,000; Q8TCT1; AID 1565; in the data active = inhibition above about 60%
# Target sequence (Q8TCT1 whole entry, looked up): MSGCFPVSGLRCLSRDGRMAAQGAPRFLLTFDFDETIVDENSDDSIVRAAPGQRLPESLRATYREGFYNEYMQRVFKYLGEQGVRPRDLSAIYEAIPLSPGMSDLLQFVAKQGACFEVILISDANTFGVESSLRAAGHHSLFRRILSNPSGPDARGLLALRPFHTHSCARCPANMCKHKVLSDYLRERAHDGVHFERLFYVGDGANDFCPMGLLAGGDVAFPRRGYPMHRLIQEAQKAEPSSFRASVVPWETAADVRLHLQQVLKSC
# HSF-1 act: increases HSF-1 driven luciferase reporter signal; activation, % at 9 µM; NIH3T3-HGL HSF-1 luciferase reporter, MG132, 8 h; 100% = twice DMSO control signal; hit rate 1.7% among 300,000; AID 504408;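 active = mean replicate activation of at least 50% with a set share of replicates each reaching 50%; inconclusive = only one of those two conditions met; inactive = mean below 50% and too few replicates reaching it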
# Lipid droplet: hepatic lipid droplet formation modulation; AML12 mouse hepatocytes, oleate lipid droplets, BODIPY imaging; AID 1656; hit rate 0.4% among 240,000; inhibition, % at 6.5 µM;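 active = lipid droplet intensity inhibited by at least 50%, with more than 500 cells counted; inconclusive = wells with under 300 cells, treated as cytotoxic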
#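 Material – AML12 mouse liver cells · Also added – oleate loading, 100 µM · Compound dosing – 6.5 µM single-point dosing · Times – overnight treatment with compound plus oleate · Measured by – fluorescence imaging, 20x objective, two fields per well · Read-out – percent inhibition of filter-corrected integrated lipid droplet intensity per well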
# CHT PAM: allosterically activates the human high affinity choline transporter | Q9GZV3 | CHT-expressing cells, membrane potential dye, choline EC20; hits give high values; LV-AA mutant CHT in HEK293 cells | B-score at 10 µM | hit rate 0.49% among 310,000 | AID 488977;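 active = initial fluorescence not abnormally high and integrated response B-score, plate-corrected, over 3 SD above library mean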
# HSF1 inh: HSF1 inhibition; NIH3T3-HGL HSE-luciferase, MG132-induced, luminescence 8 h; hits give low values; activity change, negative = inhibition, % at 7.5 µM (by protocol); hit rate 0.77% among 300,000;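 active = more than half of replicate wells show activity change below -50%, luminescence cut by over half; inconclusive = some wells, but at most half, below -50%; inactive = no replicate well below -50%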;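 also: luciferase reports HSF-1 transcriptional activity via heat shock element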
# CHT block: human CHT choline transport inhibition. CHT-expressing cells, membrane potential dye, choline response; hits give low values. hit rate 0.86% among 310,000. B-score at 10 µM. AID 488975. Q9GZV3;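 active = B-score over 3 SD under the library average, and starting fluorescence ratio not unusually high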;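 also: choline stimulus applied at its EC90 after an EC20 pre-addition; B-score computed on integrated fluorescence ratio after choline addition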
# Hits are given with their value; . = inactive; ? = inconclusive; / = no result given. Sampled rows, rich in hits. Any-hit rate of the full collection: about 4.9%.
SMILES,PHOSPHO1 block,HSF-1 act,Lipid droplet,CHT PAM,HSF1 inh,CHT block
Cc1ccc(S(=O)(=O)Nc2cc3c4c(c2)CCN4C(=O)CC3)cc1,/,58,/,.,.,.
CCOC(=O)CNC(=O)N1CCC(CCOc2ccccc2)(C(=O)OCC)CC1,.,.,.,.,.,.
Fc1cccc(CSc2nc3ncccc3[nH]2)c1,.,.,/,.,.,.
Oc1cc2ccccc2cc1-c1n[nH]c(=S)o1,95.5,.,/,.,.,.
CCOC(=O)c1c(C)sc2c1N(C(=O)CCl)c1cc(Cl)ccc1S2,.,79,/,.,.,.
N#Cc1ccsc1NC(=O)COC(=O)CCCSc1nc2ccccc2s1,.,.,/,.,.,.
CC1(C)Cc2c(c(N3CCOCC3)nc3sc4c(=O)[nH]cnc4c23)CS1,108.2,.,/,.,.,.
COc1ccc(NC(=O)CN2CCN(c3ccccn3)CC2)cc1Cl,.,.,.,.,.,.
Cc1ccccc1Cn1nc(C)c(NC(=O)c2cc3nc(-c4ccco4)cc(C(F)(F)F)n3n2)c1C,.,/,/,/,/,/
COC(=O)C1CCN(CCCOc2ccc(CN3CCN(c4ccc([N+](=O)[O-])cc4)CC3)cc2)CC1,.,.,.,.,.,.
Cc1ccc([N+](=O)[O-])c2cccnc12,.,.,/,.,.,.
Cc1ccc(C)c(S(=O)(=O)NCc2ccncc2)c1,.,.,/,.,.,.
CSc1nc(Cl)c(Cc2ccc(OC(C)C)cc2)c(N(C)C)n1,.,58.5,.,.,.,.
CC(C)(C)c1ccc(OCC(=O)O)cc1,.,.,.,.,.,.
CCn1cc([N+](=O)[O-])c(C(=O)Nc2ccc(Cn3nc(C)cc3C)cc2)n1,.,.,/,.,.,.
CCOc1ccc(-n2cc(C(=O)N3CCN(C)CC3)c3cc(OC)c(OC)cc3c2=O)cc1,.,.,.,.,.,.
O=C(COc1ccc(/C=N/NC(=O)c2ccccc2)cc1)Nc1ccc([N+](=O)[O-])cc1,.,.,/,.,.,.
CC1CN(C(=O)c2ccc(-c3ccccc3Cl)o2)CC(C)O1 (stereo not given),/,.,/,.,.,.
Cc1cccn2c(=O)c(C=O)c(Sc3ncccn3)nc12,.,.,.,.,.,.
CC(=O)C1=C(C)NC(SCC(=O)c2ccccc2)=C(C#N)C1c1ccco1 (stereo not given),.,77.3,/,.,.,.
COc1ccc(C2C(C(C)=O)=C(C)N=c3s/c(=C\c4ccco4)c(=O)n32)c(OC)c1 (stereo not given),93.8,.,/,.,.,.
COc1ccc(OC)c(NS(=O)(=O)c2ccc3c(c2)n(C)c(=O)n3C)c1,.,.,.,.,.,.
CCN(CC)CCN1C(=O)C(O)=C(C(C)=O)C1c1ccccc1[N+](=O)[O-] (stereo not given),.,.,.,.,.,.
CCOC(=O)/C=C(/C)N1N=C(c2ccc(OC)cc2)CC1c1cccc([N+](=O)[O-])c1 (stereo not given),.,59,.,.,.,.
COc1ccc(N=Nc2cc(C)ccc2O)cc1,.,59,.,.,.,.
SMILES,PHOSPHO1 block,HSF-1 act,Lipid droplet,CHT PAM,HSF1 inh,CHT block
COC(=O)c1cnc(SCc2ccc(Cl)cc2)n1C,.,69,.,.,.,.
C=CCSc1nnc(CCCCCN2C(=O)c3cccc4cccc(c34)C2=O)o1,.,.,.,.,.,.
CCC(Sc1ccc2nnc(-c3ccc(F)cc3)n2n1)C(=O)OC (stereo not given),.,.,.,.,.,.
O=C(Nc1ccc2c(c1)C(=O)NC2=O)c1ccc(Cl)s1,.,.,.,.,.,.
CCOc1cccc(C(=O)Nc2ccccc2N2CCN(C(=O)C(C)C)CC2)c1,.,.,/,.,.,-5.71
Cn1cc([N+](=O)[O-])c(C(=O)Nc2ccc(-c3nc4ccccc4[nH]3)cc2)n1,.,408,.,.,.,.
CN1CCN(CC(=O)Nc2ccc(S(=O)(=O)N(C)C)cc2)CC1,.,.,/,.,.,.
CC1CCCN(C(=O)c2ccc(-c3ccccc3Cl)o2)C1 (stereo not given),/,58.2,/,.,.,.
Cc1ccccc1N1CCN(S(=O)(=O)Cc2ccccc2)CC1,.,51.9,.,.,.,.
Cc1ccccc1CNC(=O)COc1ccccc1,.,.,.,.,.,.
COc1ccc(Cn2nnnc2C(c2cc3ccc(OC)cc3[nH]c2=O)N2CCCCCC2)cc1 (stereo not given),86,.,/,.,.,.
CC(C)c1nnc(NC(=O)CCS(=O)(=O)c2nc(-c3cccs3)cc(C(F)(F)F)n2)s1,.,195,/,.,.,.
O=C(Nc1cccnc1)c1cc(-c2ccccc2O)on1,.,.,.,.,.,.
CCOC(=O)Cn1c(=O)oc2cc(S(=O)(=O)N3CCN(C(=O)c4ccco4)CC3)ccc21,.,71,/,.,.,.
COCCN1C=C(C(=O)OC)C(c2ccc(Cl)cc2)C(C(=O)OC)=C1,.,.,.,.,.,.
Cc1ccc(S(=O)(=O)N(CC(=O)N2CCc3ccccc3C2)c2ccc(Cl)c(Cl)c2)cc1,.,.,.,.,-88,.
CCN1CCN(S(=O)(=O)c2ccc(C(=O)Nc3ccccc3)cc2)CC1,.,.,.,.,.,.
O=C(N[C@@H](Cc1ccc(O)cc1)C(=O)O)C(c1ccccc1)c1ccccc1,.,.,.,.,.,.
CC(=O)C1=C(C)NC(SCC(=O)c2ccc(Cl)cc2Cl)=C(C#N)C1c1ccco1 (stereo not given),74.0,.,/,.,.,.
Cc1ccsc1/C=N/Nc1nc2ccccc2[nH]1,.,803,.,/,.,/
C=CCc1cccc2cc(C(=O)Nc3ccc(S(=O)(=O)Nc4nnc(CC)s4)cc3)c(=O)oc12,85,.,.,.,.,.
OCCCNc1c2ccccc2nc2ccccc12,/,.,/,.,.,.
C#CCOCCOCCOCCNc1nc(N2CCN(C(=O)[C@H]([C@@H](C)O)n3cc(CCCCN)nn3)CC2)nc(N2CCN(C(=O)[C@H]([C@@H](C)CC)n3cc(CCCN=C(N)N)nn3)CC2)n1,.,.,.,.,.,.
O=C(Cn1nnc(-c2ccccc2Cl)n1)N/N=C/c1ccc2c(c1)OCO2,.,.,/,.,.,.
O=C(O)CSc1cc(NS(=O)(=O)c2ccc(Br)cc2)c2ccccc2c1O,.,114.0,/,.,.,.
CC1CCCC(C)N1C(=O)CSc1ccc(-c2ccc3c(c2)OCCO3)nn1 (stereo not given),.,.,.,.,-88.4,.
CN(CC(=O)N1CCOCC1)C(=O)CSc1nc2ccccc2s1,.,.,.,.,.,.
Cc1cc(NC(=O)CSc2nnc(-c3ccccc3)n2C)no1,.,.,.,.,.,.
CCN(CC)CCNC(=O)c1ccc2c(=O)n(C3CCCC3)c(=S)[nH]c2c1,.,.,/,.,.,-15.1
Cc1ccc(S(=O)(=O)Nc2cccnc2)c(C)c1C,/,.,.,.,-82.9,.

# Assay outcomes as filed in PubChem BioAssay.
